Assay outcomes (PubChem BioAssay)
Most compounds without a hit are left out; they make up all but 4.1% or so of the library.
Dynein cargo inh = blocks dynein driven cargo transport along microtubules | AID 1381 | actives 0.47% (n = 220,000) | 3617.4 mouse cells, GR-EGFP nuclear translocation imaging; test concentration mostly 20 µM; stimulated with dexamethasone, 1 µM; stronger effect = lower value | z-score, hits read low;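 active = plate z-score of nuclear minus cytoplasmic receptor signal below a set negative limit, without overly bright fluorescence or cell loss, cut at about -3.5 in these data, passing the limit was not always enough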;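 also: z-score of nuclear minus cytoplasmic ring GR-EGFP intensity difference per well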
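Also added – dexamethasone, 1.0 µM final · Buffer or medium – tet-free, stripped-serum medium · Schedule – induction 48 h, compound 1 h, agonist 30 min · Detection – formaldehyde fixation, Hoechst nuclear stain, 10x automated fluorescence imaging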
Autophagy HCS = autophagy modulation, high-content screen; actives 0.98% (n = 190,000); calls only at 10 µM (by protocol); MEF GFP-LC3 puncta imaging; test concentration mostly 10 µM; AID 463193;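 active = percentage of spot-positive cells more than 3 SD above its plate mean, without a fluorescence outlier flag or 80% toxicity; inconclusive = no clear call, values can overlap the other calls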;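 also: spot-positive cell cutoff set from DMSO-treated cells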
ROMK primary = modulators of human ROMK potassium channel. Tet-inducible ROMK, thallium flux fluorescence; actives lie on both sides. B-score at 10 µM. actives 2% (n = 130,000). AID 1918;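 active = signal ratio slope over the read window, or its plate-corrected B-score, at least 3 SD from the plate mean, either direction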;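 also: B-score of the F/F0 ratio slope over 7 to 12 s after thallium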
DTT redox prof = compounds producing H2O2 with reducing agent – biochemical, NIH compound library profiling, artefact control for MLSCN library redox annotation, primary screen; DTT-dependent redox cycling H2O2, phenol red/HRP absorbance; 100% = 100 µM peroxide control, 0% = buffer; actives 0.03% (n = 200,000); activation, % at 10 µM;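 active = activation of at least 50% relative to the plate's high and low controls in the primary single-dose screen; inactive = activation below 50%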;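 also: compound incubated with DTT at 0.8 mM final as the reducing agent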
Cl transport mod = modulates chloride dependent transport by human KCC2. KCC2 cells, thallium flux FluoZin-2 fluorescence. B-score of Tl+ flux slope (higher = more flux/activation; lower = inhibition) at 10 µM. Q9H2X9. actives 2.2% (n = 190,000);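 active = thallium flux slope and its plate-corrected score both differing from the plate sample mean at a set confidence after two filtering rounds, in either direction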;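 also: slope of fluorescence scaled to starting intensity during 10 to 20 s after thallium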
Target sequence (Q9H2X9 whole entry, looked up): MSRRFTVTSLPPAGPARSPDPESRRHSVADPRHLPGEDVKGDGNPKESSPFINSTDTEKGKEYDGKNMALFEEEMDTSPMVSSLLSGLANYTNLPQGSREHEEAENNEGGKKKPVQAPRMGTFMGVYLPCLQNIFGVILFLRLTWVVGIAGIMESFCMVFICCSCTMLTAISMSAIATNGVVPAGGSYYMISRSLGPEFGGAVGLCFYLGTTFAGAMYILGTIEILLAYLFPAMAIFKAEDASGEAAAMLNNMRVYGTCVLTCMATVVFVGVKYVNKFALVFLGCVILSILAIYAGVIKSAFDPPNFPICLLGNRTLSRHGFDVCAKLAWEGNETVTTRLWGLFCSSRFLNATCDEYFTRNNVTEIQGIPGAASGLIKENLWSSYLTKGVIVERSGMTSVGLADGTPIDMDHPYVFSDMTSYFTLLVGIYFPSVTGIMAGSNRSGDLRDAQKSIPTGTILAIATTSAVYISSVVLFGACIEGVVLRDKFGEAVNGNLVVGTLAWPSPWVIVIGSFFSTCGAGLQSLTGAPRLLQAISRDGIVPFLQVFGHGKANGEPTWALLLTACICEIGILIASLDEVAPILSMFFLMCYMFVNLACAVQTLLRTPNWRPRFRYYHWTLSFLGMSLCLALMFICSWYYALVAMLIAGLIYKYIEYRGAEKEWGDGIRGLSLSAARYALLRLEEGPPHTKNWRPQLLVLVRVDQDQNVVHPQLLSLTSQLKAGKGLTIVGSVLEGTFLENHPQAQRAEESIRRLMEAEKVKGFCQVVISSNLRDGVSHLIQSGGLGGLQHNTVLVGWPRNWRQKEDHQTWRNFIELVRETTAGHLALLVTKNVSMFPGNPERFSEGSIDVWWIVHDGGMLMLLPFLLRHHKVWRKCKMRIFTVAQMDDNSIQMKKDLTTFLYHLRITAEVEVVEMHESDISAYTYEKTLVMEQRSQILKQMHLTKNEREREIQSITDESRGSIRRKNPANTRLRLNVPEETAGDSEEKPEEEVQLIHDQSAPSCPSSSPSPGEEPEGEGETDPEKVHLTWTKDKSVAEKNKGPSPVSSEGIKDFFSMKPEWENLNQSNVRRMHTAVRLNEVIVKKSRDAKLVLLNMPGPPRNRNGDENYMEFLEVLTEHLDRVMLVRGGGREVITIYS
KCC2 secondary = KCC2 (human) modulation, secondary assay. shares compounds with Cl transport mod. actives 15% (n = 3,700). HEK293-KCC2, thallium flux, FluoZin2 fluorescence; stronger effect = higher value. normalised thallium flux (F/F0 slope) at 10 µM;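 active = thallium flux slope above the same plate's solvent-only control mean plus 3 SD; inconclusive = the two replicate wells disagree; inactive = no significant difference from solvent-only control wells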
KCC2 bumet counter = bumetanide-insensitive thallium flux in KCC2 cells with ouabain, counter-screen; HEK293-KCC2 + bumetanide/ouabain, thallium flux FluoZin2; stronger effect = higher value; AID 1714; shares compounds with Cl transport mod; normalized thallium flux at 10 µM; actives 49% (n = 3,700);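 active = thallium entry rate above the same plate's blocked-transporter control wells by more than 3 SD; inconclusive = the two repeat wells disagree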;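 also: raw slope of fluorescence over initial fluorescence between 10 and 20 s after thallium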
KCC2 secondary2 = KCC2 (human) modulation, second secondary assay | shares compounds with Cl transport mod | HEK293-KCC2, thallium flux FluoZin2 fluorescence; actives lie on both sides; F/F0 rise rate, 10–20 s post-thallium | normalized thallium flux at 10 µM | actives 23% (n = 3,700);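 active = thallium flux slope more than 3 SD above or below the plate's solvent-only control mean, mostly below; inconclusive = the two repeat wells disagreed; inactive = no significant shift from solvent-only controls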;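 also: raw slope with 0.1% DMSO as baseline and bumetanide as block control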
HEK counter1 = acts in parental HEK cells, KCC2 counter-screen | actives 46% (n = 3,700) | shares compounds with Cl transport mod | HEK293 parental cells, thallium flux FluoZin2, ouabain; baseline-ratio fluorescence slope, 10–20 s after thallium | thallium flux rate (normalised fluorescence) at 10 µM | AID 1716;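 active = thallium flux rate significantly above the same plate's solvent-only control wells, beyond their mean plus 3 SD; inconclusive = the two replicate wells gave conflicting results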
KCC2 ouabain = KCC2 (human) modulation, ouabain retest. raw Tl+ flux slope (below DMSO = inhibition, above = activation) at 10 µM. HEK293-KCC2, thallium flux FluoZin2 fluorescence; bidirectional: low = inhibitor, high = activator. shares compounds with Cl transport mod. actives 48% (n = 3,700);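 active = thallium flux slope beyond 3 SD from same-plate DMSO control mean in most replicates, usually higher, sometimes lower; inconclusive = repeat tests gave conflicting results; inactive = no significant difference from controls in most replicates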;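 also: slope of initial-normalized fluorescence between seconds 10 and 20 after thallium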
HEK counter2 = counter-screen for KCC2 modulators: effect in parental HEK293 cells. shares compounds with Cl transport mod. thallium flux FluoZin-2 fluorescence slope. AID 1718. actives 33% (n = 3,700). thallium flux slope at 10 µM;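 active = thallium flux slope above the same plate's solvent-control mean plus 3 SD in both duplicate wells; inconclusive = duplicate wells that disagreed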;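 also: run without ouabain in cells lacking the KCC2 cotransporter; slope of fluorescence scaled to its starting value between 10 and 20 s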
An asterisk follows results filed as active; i = inactive; ? = inconclusive; / = not tested or not shown; + = active, no number.

SMILES	Dynein cargo inh	Autophagy HCS	ROMK primary	DTT redox prof	Cl transport mod	KCC2 secondary	KCC2 bumet counter	KCC2 secondary2	HEK counter1	KCC2 ouabain	HEK counter2
O=S(=O)(c1ccc(F)cc1)N1CCC(O)(c2ccc3c(c2)OCO3)CC1	-0.649	i	/	0.9	-4.33*	0.00707	0.00382	0.0277	0.00757	0.0151*	0.00989
Cc1c(CCOC(=O)c2cc([N+](=O)[O-])cc([N+](=O)[O-])c2)sc[n+]1CC(=O)c1ccccc1	0.853	i	-0.538	-3.2	0.814	/	/	/	/	/	/
COc1ccc(NC(=O)c2ccccc2-c2ccc(C(F)(F)F)cc2)cc1S(=O)(=O)N1CCOCC1	-0.577	i	-0.597	-0.1	0.0385	/	/	/	/	/	/
CC(/C=N/n1c(-c2cc(C)[nH]n2)n[nH]c1=S)=C\c1ccccc1	-0.249	i	/	0.0	-4.42*	0.00946	0.00651	0.0335	?	0.0188	0.0109
Fc1ccc(NC(=S)Nc2ccc(F)c(Cl)c2)cc1Cl	0.25	i	-1.51	-0.1	-4.33*	0.006	0.00354	?	0.00594*	0.0134*	?
COC(=O)c1sc(NC(=O)/C=C/c2ccccc2Cl)nc1C	0.315	i	-0.473	-1.2	0.377	/	/	/	/	/	/
CCOC(=O)C1=NNC2C(=O)N(Cc3ccccc3)C(=O)C12 (stereo unspecified)	-0.22	/	1.15	/	0.934	/	/	/	/	/	/
O=S(=O)(NCc1ccccc1)c1ccc(Cl)c(S(=O)(=O)NCc2ccccc2)c1	-1.12	i	-0.922	0.0	/	0.00759	0.00628	?	0.00613	0.0129*	0.00974
CCC1CCCCN1S(=O)(=O)c1ccc(C(=O)Nc2nnc(-c3cccs3)o2)cc1 (stereo unspecified)	0.69	i	/	3.3	15*	0.0138*	0.0544*	0.0291	0.0243*	0.0452*	0.0122*
NS(=O)(=O)c1ccc(NC(=O)COC(=O)C2CC(=O)N(Cc3ccccc3)C2)cc1 (stereo unspecified)	1.45	i	-0.0153	-0.1	0.622	/	/	/	/	/	/
Cc1c(C(=O)NCCSCc2ccc(F)cc2)cnn1-c1ccc(Cl)cc1	0.032	/	/	/	-3.83*	0.00704	0.00473	?	0.00642	0.0169*	0.00983
CC(C)Oc1cccc(C(=O)Nc2ccccc2N2CCOCC2)c1	0.555	i	/	-0.6	-8.53*	0.00806	0.00511	0.0312	0.00692	0.0332	0.0106
CC1CCCN(S(=O)(=O)c2ccc(NC(=O)CCN3C(=O)c4ccccc4C3=O)cc2)C1 (stereo unspecified)	-0.443	i	/	-3.4	0.023	0.00973	?	0.0331	0.00777	0.0205	0.0109
CC(c1ccon1)N(C)Cc1cn(Cc2ccccc2)nc1-c1ccc2c(c1)OCO2 (stereo unspecified)	0.171	i	-0.151	-1.2	/	/	/	/	/	/	/
CCc1n[nH]c(=S)n1/N=C/c1ccc(N(C)c2ccccc2)cc1	1.43	i	-0.219	0.7	9.54*	0.00979	0.019*	0.0324	0.029*	0.026*	0.0119
Cc1cccc(NC(=S)N/N=C2/CCCCc3ccccc32)c1	0.672	i	0.234	0.7	7.95*	0.00856	0.0359*	0.0463*	0.0418*	0.0374*	0.0243*
COc1cc(S(=O)(=O)NCc2ccccc2)ccc1Br	-0.842	i	1.04	0.3	-0.905	/	/	/	/	/	/
COc1cccc(-c2cc(-c3cccnc3)nc(N)c2C#N)c1	0.782	/	-0.0231	/	-1.5	/	/	/	/	/	/
O=[N+]([O-])c1ccc(OCc2nnc(-c3ccccc3)o2)cc1	-0.615	i	0.117	-2.4	2.11	/	/	/	/	/	/
Nc1nc(NC(=O)CCC(=O)O)nn1-c1ccccc1	-0.339	/	/	/	/	/	/	/	/	/	/
Cc1cc(=O)n2[nH]c(SCc3ccccc3)nc2n1	0.421	i	-0.825	-0.1	-2.86	/	/	/	/	/	/
COc1ccccc1NC(=O)c1ccc(CSc2ncccn2)cc1	-0.693	i	-0.641	0.3	-0.985	/	/	/	/	/	/
C=CCN(CC=C)C(=S)NC(=O)Cc1cccc2ccccc12	0.023	i	/	-0.1	/	0.043*	0.146*	0.0608*	0.103*	0.126*	0.0542*
Cc1ccc(C(=O)N/C(=C\c2ccc(-c3cc(Cl)ccc3Cl)o2)C(=O)NCc2cccnc2)cc1	-0.549	i	0.209	-7.7	-2.07	/	/	/	/	/	/
OCCCNC(=S)Nc1ccc(Br)cc1Cl	0.348	/	/	/	-0.331	/	/	/	/	/	/
SMILES	Dynein cargo inh	Autophagy HCS	ROMK primary	DTT redox prof	Cl transport mod	KCC2 secondary	KCC2 bumet counter	KCC2 secondary2	HEK counter1	KCC2 ouabain	HEK counter2
O=C(c1nc2ccccn2c1CN1CCCC(c2nc3ccccc3o2)C1)N1CCCC1 (stereo unspecified)	1.01	i	-0.948	0.1	-0.0253	/	/	/	/	/	/
O=C1CC(c2ccc(F)cc2)CC2=C1C(c1ccc([N+](=O)[O-])o1)Nc1ccccc1N2 (stereo unspecified)	-0.046	/	/	/	-2.4	/	/	/	/	/	/
O=c1c2ccccc2nc(-c2ccccc2)n1CCCN1CCOCC1	2.6	i	-0.159	0.8	0.274	/	/	/	/	/	/
CC(=O)N1CC=C2C(C#N)=C(N)C(C#N)(C#N)C(C)C2C1 (stereo unspecified)	-0.455	i	-0.435	0.4	0.346	/	/	/	/	/	/
Cc1cc(/C=C2\NC(=S)N(C)C2=O)ccc1N1CCCC1	-0.672	+	-0.604	-1.5	6.43*	0.00724	0.0118*	?	?	0.0162	0.0103
COc1ccc2nc(SCC(=O)Nc3ccc4c(c3)OCCO4)[nH]c2c1	-0.227	i	/	0.8	-2.47*	0.00722	0.00483	0.0298	0.00735	0.0196	0.0115
Cc1ccccc1Cn1nc(C)c(NC(=O)c2noc3c2CCc2ccccc2-3)c1C	-1	/	/	-0.4	-3.84*	0.00848	0.00681	0.0329	0.0081	0.0193	0.0109
COC(=O)CSc1cc(SCC(=O)OC)c(C#N)c(SCC(=O)OC)c1	-0.375	i	/	-1.8	-3.19*	0.00587	0.00458	0.0311	?	0.0184	0.00991
COc1ccc(Nc2nc(-c3ccccc3)nc3ccccc23)cc1S(=O)(=O)N1CCOCC1	-0.664	/	/	/	5.51	/	/	/	/	/	/
O=C(Cn1c(=O)sc2ccccc21)Nc1ccccc1	-0.441	i	-0.0132	0.1	6.75*	0.00639	0.00443	0.0331	0.00779	0.0196	0.0101
CC(C)(C)c1cc(-c2csc(Nc3ccccc3)[n+]2Cc2ccc(C(=O)O)cc2)cc(C(C)(C)C)c1O	-0.398	/	0.0271	/	-1.78	/	/	/	/	/	/
COc1cccc(CN(C)C(=O)c2cc(COc3c(F)cccc3F)on2)c1	-0.997	i	0.716	-1.0	/	0.00698	0.00372	0.0246*	?	0.0141*	0.00895
